Source: PubChem (Broad Institute)
S100A4 MyoIIA – blocks human S100A4 binding to myosin IIA peptide | S100A4/TAMRA-MyoIIA peptide fluorescence polarization | 360,000 compounds, 0.14% hits | P26447 | AID 652163 | inhibition, % at 10.7 µM;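 active = mean inhibition of at least 70% across replicates, with every replicate also reaching that level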
Target sequence (P26447 whole entry, looked up): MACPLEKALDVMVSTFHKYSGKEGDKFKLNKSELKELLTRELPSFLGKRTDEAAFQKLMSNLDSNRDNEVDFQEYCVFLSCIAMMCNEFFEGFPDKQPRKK
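Material: S100A4 monomer protein / Buffer or medium: 50 mM HEPES pH 7.2, 10 mM CaCl2, 100 mM KCl / Times: 5 min incubation before reading / Benchmarks: neutral control DMSO, positive control TFP / Reagent: labelled myosin peptide probe, 5 nM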
RAD52 anneal inh – inhibitors of human RAD52 DNA annealing | recombinant RAD52 DNA annealing, FRET fluorescence | AID 651710 | 360,000 compounds, 0.46% hits | inhibition, % at 18.7 µM;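 active = every replicate showing at least 50% inhibition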
Target sequence (P43351 whole entry, looked up): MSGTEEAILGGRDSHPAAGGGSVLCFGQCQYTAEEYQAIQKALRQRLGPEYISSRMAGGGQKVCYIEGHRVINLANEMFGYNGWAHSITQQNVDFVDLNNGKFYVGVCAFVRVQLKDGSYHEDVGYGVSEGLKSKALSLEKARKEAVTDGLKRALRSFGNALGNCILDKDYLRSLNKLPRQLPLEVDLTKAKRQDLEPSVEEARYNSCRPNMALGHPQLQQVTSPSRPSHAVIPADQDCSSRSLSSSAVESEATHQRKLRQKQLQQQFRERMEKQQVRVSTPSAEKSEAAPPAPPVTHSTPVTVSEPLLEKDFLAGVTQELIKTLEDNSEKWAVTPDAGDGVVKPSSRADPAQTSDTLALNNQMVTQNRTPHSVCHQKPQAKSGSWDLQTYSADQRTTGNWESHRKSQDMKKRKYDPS
RAD54 inh – blocks human RAD54 Holliday junction branch migration. Q92698. FAM/BHQ fluorescence. inhibition, % at 10.4 µM. 360,000 compounds, 0.14% hits. AID 602329;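 active = mean normalized replicate activity at least 40 and at least half of replicates scoring 40 or more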;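 note: 0% = median of neutral control wells and 100% = median of positive control wells; inhibitors cause a drop in the FAM fluorescence signal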
MLL AF4-AF9 inh – inhibitors of human MLL-AF4/AF9 interaction; P42568; 350,000 compounds, 0.47% hits; inhibition, % at 10 µM; AlphaScreen, biotin-AF4 peptide binding to FLAG-AF9;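 active = every replicate reaching a set inhibition limit, whatever the replicate mean, cut at about 25% in these data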;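 note: 0% = plate neutral control median and 100% = total signal loss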
dFosB act-1 – activators of mouse delta FosB homodimer; P13346; purified delta FosB, TAMRA-CDK5 oligo fluorescence polarization; percent of positive-control signal above neutral wells; activation, % at 25 µM; 340,000 compounds, 0.99% hits; AID 493131;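 active = mean activation above about 17%, with every replicate also reaching it, limit read from the data, passing the limit was not always enough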
dFosB act-2 – enhances mouse delta FosB homodimer binding to DNA; 2,400 tested, under 10 active; shares compounds with dFosB act-1; activation, % at 24.9 µM; purified delta FosB, TAMRA-CDK5 oligo fluorescence polarization; normalised: neutral wells 0, positive control 100;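 active = highest replicate activation at or above 34% and every replicate reaching that threshold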;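 note: higher polarization means more probe DNA bound by delta FosB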
* = called active by the depositor; x = not tested or not shown. Rows were chosen to be rich in hits. Some 1.5% of all compounds tested hit in one or more screens of this group.

SMILES | S100A4 MyoIIA | RAD52 anneal inh | RAD54 inh | MLL AF4-AF9 inh | dFosB act-1 | dFosB act-2
CCCCc1ccc(NC(=O)N2CCN(c3cc(C)nc4ccccc34)CC2)c(C)c1 | -1.9 | -10.8 | -3.3 | x | 37.4* | 2.7
Cc1ccc(C2=NOC3(CC(=O)N(c4ccc(C)cc4)C3=O)C2)cc1 (stereo unspecified) | 2.7 | 1.3 | x | 7.7 | 29.1* | 4.7
Cc1cccc(NC(=O)C2(C)CC3c4ccccc4C2c2ccccc23)c1 (stereo unspecified) | x | x | 5.9 | x | 29.2* | 4.8
Nc1ccc2ccc(N)cc2c1 | -4.2 | 9.1 | x | 14.8 | x | x
O=C(N/N=C/c1ccco1)c1cc2ccccc2o1 | 1.2 | -13.7 | -1.6 | -0.5 | -8.9 | x
COc1ccccc1-c1c(C)nn2c(N3CCCCCC3)cc(C)nc12 | -3.2 | 11.6 | 6.3 | 5.7 | -6.1 | x
Cc1cc(NC(=O)Cn2c(=O)n(Cc3ccccc3)c(=O)c3ccccc32)no1 | x | x | 4.0 | x | 52.1* | -7.9
CCN(CC)CCNC(=O)c1ccc(NC(=O)/C=C/c2cc(OC)c(OC)c(OC)c2)cc1 | -4.3 | 23.6 | 62.2* | 8.4 | 52.4* | -1.2
CS(=O)(=O)c1ccc2nc(NC(=O)c3ccc(NS(=O)(=O)c4ccc(F)c(F)c4)cc3)sc2c1 | -2.1 | -14.1 | 7.4 | 1.8 | 35.5* | -0.6
CN(C)C(=O)c1cccc(-c2ccc(C3[C@H]4CNC[C@@H]3N4C(=O)Nc3cc(F)ccc3F)cc2)c1 (stereo partly specified) | -6.5 | 6.5 | x | -4.9 | x | x
O=C(CN1C(=O)S/C(=C\c2ccccc2)C1=O)NNC(=O)c1ccccc1O | x | x | x | x | 48.1* | 3.7
O=C(Nc1nc2ccc(SC(F)F)cc2s1)c1ccc(NS(=O)(=O)c2ccc(F)c(F)c2)cc1 | 5.7 | -35.2 | 3.7 | 11.1 | 38.2* | 5.0
COc1cc(NC(=O)C2Cc3ccccc3CN2S(C)(=O)=O)cc(OC)c1 (stereo unspecified) | -5.0 | -17.3 | -2.4 | -0.8 | 23.2* | -0.1
O=C(C[C@H]1C=C[C@@H](NC(=O)Nc2ccc3c(c2)OCO3)[C@@H](CO)O1)NCc1ccc(F)cc1 | 1.4 | 2.0 | x | -0.1 | x | x
COc1ccc(NC(=O)Cn2nnc(C(=O)NCc3cccs3)c2N)cc1 | 5.2 | -29.6 | x | -9.2 | 14.1 | x
COc1ccccc1NC(=O)Cn1nnc(C(=O)NCc2cccs2)c1N | -1.5 | -7.7 | 3.3 | -32.5 | 22.2* | -6.5
C[C@@H]1CN([C@H](C)CO)C(=O)c2cc(C#C[C@@H](C)O)cnc2O[C@@H]1CN(C)C(=O)c1ccccc1F | 4.4 | 9.5 | -2.5 | 0.1 | x | x
CN1C(=O)c2cc(NC(=O)c3cccc(F)c3)ccc2OC[C@@H]2O[C@@H](CC(=O)N3CCc4ccccc4C3)CC[C@@H]21 | 8.8 | 2.1 | -0.2 | 1.2 | x | x
Cc1c(C(=O)Nc2cccc([N+](=O)[O-])c2)csc1-c1ccccc1 | x | x | 0.6 | x | 58.1* | 6.3
O=C(C[C@H]1CC[C@@H]2[C@H](COC[C@H](O)CN2C(=O)c2ccccc2F)O1)NCc1ccc(Cl)cc1 | -2.9 | -8.8 | 2.8 | -0.3 | x | x
C[C@@H]1CN([C@@H](C)CO)C(=O)c2cc(-c3cccc(F)c3)cnc2O[C@H]1CN(C)C(=O)c1cnccn1 | -9.5 | -11.8 | 3.1 | -0.8 | x | x
CC(C)CN(C(=O)COC(=O)C(C)N1C(=O)c2ccccc2C1=O)c1c(N)n(Cc2ccccc2)c(=O)[nH]c1=O (stereo unspecified) | -3.8 | -29.2 | x | -7.3 | 37.3* | 2.9
O=C(COc1ccc(Br)cc1)Nc1ccccc1C(=O)NC1CC1 | -3.5 | -9.1 | x | -0.8 | 28.8* | 4.7
C[C@@H]1CN([C@H](C)CO)C(=O)CCCn2nncc2CO[C@@H]1CN(C)CC1CC1 | -4.1 | 1.8 | 3.5 | 0.2 | x | x
COc1cccc(-c2ccc3c(c2)[C@H]2[C@H](CCN2C(=O)Nc2ccccc2OC)[C@@H](CO)N3C)c1 | -10.6 | 27.0 | 11.3 | 5.3 | x | x
SMILES | S100A4 MyoIIA | RAD52 anneal inh | RAD54 inh | MLL AF4-AF9 inh | dFosB act-1 | dFosB act-2
CC(=O)N(C)C[C@H]1Oc2cc(-c3cncnc3)ccc2S(=O)(=O)N([C@@H](C)CO)C[C@@H]1C | 4.1 | 5.7 | 4.9 | -1.7 | x | x
O=C1CC(C(=O)Nc2ccc(F)cc2)S/C(=N\N=C\c2ccco2)N1 (stereo unspecified) | x | x | x | x | 32.7* | 2.9
S=c1nc(NCc2cccc(Cl)c2)c2ccccc2[nH]1 | 0.7 | -15.6 | 3.8 | 0.2 | 45.3* | 0.4
C[C@H](CO)N1C[C@H](C)[C@@H](CN(C)Cc2ccc(Cl)c(Cl)c2)Oc2c(NC(=O)c3nc4ccccc4s3)cccc2C1=O | 6.6 | 8.7 | -0.7 | 3.0 | x | x
O=C(Nc1nnc(S(=O)(=O)N2CCOCC2)s1)c1ccc(Cl)cc1 | -0.6 | -4.3 | 1.6 | -12.7 | -3.8 | x
C=CCNC(=O)c1ccc(Cn2c(=S)[nH]c3cc4c(cc3c2=O)OCO4)cc1 | x | x | -7.5 | x | 34.1* | 3.9
C[C@@H]1CN([C@@H](C)CO)C(=O)c2cc(NC(=O)C3CCCCC3)ccc2O[C@@H](C)CCCCO[C@@H]1CN(C)S(=O)(=O)c1cn(C)cn1 | 0.4 | 11.3 | 4.3 | 0.6 | x | x
O=C(Nc1ccccc1)Nc1ccc2c(c1)[C@H]1C[C@H](CC(=O)N3CCOCC3)O[C@@H](CO)[C@H]1O2 | x | x | -1.6 | x | x | x
COc1ccc(S(=O)(=O)Nc2ccc3c(c2)CC(=O)N([C@H](C)CO)C[C@@H](C)[C@H](CN(C)S(=O)(=O)c2ccccc2)O3)cc1 | x | x | 0.4 | x | x | x
O=c1cc(-c2ccc(O)cc2)oc2c(-c3c(O)cc(O)c4c(=O)cc(-c5ccc(O)cc5)oc34)c(O)cc(O)c12 | -6.4 | -14.1 | -17.7 | 8.1 | -7.5 | x
CCOc1ccc(-n2nnnc2SCC(=O)Nc2ccc(NC(C)=O)cc2)cc1 | -0.9 | -14.0 | -9.8 | 2.0 | 19.4* | 4.0
COc1ccc(C(CC(=O)O)c2ccc3c(c2)OCO3)cc1 (stereo unspecified) | -1.7 | -7.7 | -8.4 | -2.0 | 6.9 | x
O=C(Nc1ccc2c(c1)OCO2)Nc1ccc(Cl)cc1Cl | x | x | 8.5 | x | 28.9* | 1.4
Fc1ccc(N2CCN(C3=Nc4cccc5cccc3c45)CC2)cc1 | 0.7 | -76.5 | x | 31.7* | 22.5* | 1.6
COc1ccc(S(=O)(=O)Nc2ccc3c(c2)C(=O)N([C@@H](C)CO)C[C@H](C)[C@@H](CN(C)Cc2ccncc2)OCCCC[C@@H](C)O3)cc1 | -2.4 | 16.8 | -3.0 | 2.4 | x | x
COc1ccccc1NC(=O)Nc1nc(CC(=O)Nc2ccc(F)cc2)cs1 | -1.9 | -11.2 | -5.7 | 3.0 | 27.3* | 5.0
CC(C)NC(=O)Nc1ccc2c(c1)CC(=O)N([C@H](C)CO)C[C@H](C)[C@H](CN(C)S(=O)(=O)c1cn(C)cn1)O2 | 2.4 | 0.2 | -3.9 | 0.3 | x | x
O=C(COc1ccccc1[N+](=O)[O-])Nc1cccc(S(=O)(=O)NC2=NCCCCC2)c1 | 0.5 | -3.5 | x | -0.1 | -0.7 | x
CCN(CC)c1ccc(N=Cc2ccc(N(CC)CC)cc2O)cc1 | x | x | x | x | -6.5 | x
CN(C)C(=O)C[C@H]1CC[C@@H](NC(=O)Nc2cccc(F)c2)[C@@H](CO)O1 | -0.6 | -11.0 | 8.3 | -2.2 | x | x
